Experimental data reported in ChEMBL document CHEMBL1147030, “N-thiolated beta-lactams: Studies on the mode of action and identification of a primary cellular target in Staphylococcus aureus” (2007).
Activity calls are given as the source filed them. The calls are words filed in the database; no cut-off is given here.

How the values were obtained:
Staphylococcus aureus [1] = assay: Growth inhibition against methicillin-susceptible Staphylococcus aureus ATCC 25923 after 2 hrs by agar dilution; type: functional, organism-based
Staphylococcus aureus [2] = assay: Growth inhibition against […] Staphylococcus aureus ATCC 25923 after 2 hrs by agar dilution; type: functional, organism-based
Summary of the method: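 Log-phase overnight culture inoculated at 10^6 cfu/mL into fresh Mueller-Hinton broth and shaken 1 hr at 35°C. Compound in DMSO then added at 1, 5 or 10 times the MIC, with MIC set by agar dilution in Mueller-Hinton II agar read after 24 hr at 37°C. Growth was followed by viable counts from plated dilutions (colonies counted after 24 hr) and OD 630 nm.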

Staphylococcus aureus [3] = assay: Growth inhibition against penicillin-susceptible Staphylococcus ATCC 25923 aureus after 24 hrs; type: functional, organism-based
Summary of the method: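 Well-diffusion plate: 10^8 suspension in PBS pH 7.4 swabbed on TSA; 6-mm wells loaded with 20 μg compound (from 1 mg/mL DMSO stock), penicillin G 20 μg as comparator; 37°C, 24 h; growth-inhibition zones read.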

Staphylococcus aureus [4] = assay: Inhibition of cell wall biosynthesis in Staphylococcus aureus assessed as cytoplasmic membrane rupture; type: functional, organism-based
Summary of the method: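 S. aureus ATCC 25923 lawns on TSA with 6-mm paper discs carrying 20 μg compound or penicillin G. SEM: after 24 h at 37°C, agar at the edge of inhibition zones cut out, glutaraldehyde-osmium fixed, gold/palladium coated, imaged for cell morphology. Light microscopy: after 4–5 h, cells lifted onto coverslips from zones, Gram-stained (safranin counterstain), viewed bright-field.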

Escherichia coli = assay: Effect on pBR322 fragmentation at 5 to 100 uM after 24 hrs by agarose gel electrophoresis; type: functional
Summary of the method: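 Supercoiled pBR322 (0.5 μg) in 50 mM sodium phosphate, pH 7.4, treated with 5–100 μM compound (added in DMSO; DMSO-only lane as control), 37°C for 24 h. Aliquots run on 1.2% agarose/TAE gel with ethidium bromide at 80 V/10 cm for 2.5 h, UV visualization of single- and double-strand breakage.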

Staphylococcus aureus [5] = assay: Effect on DNA replication in Staphylococcus aureus ATCC 25923 assessed as inhibition of [3H]thymidine utilization after 30 mins relative to control; type: functional; set-up: scale not given: the % may be the effect or the level left
Summary of the method: (§1)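 Early log-phase cells in Luria Broth labelled with 3 μCi [methyl-3H]thymidine (DNA) or 3 μCi [5-3H]uridine (RNA), with or without drug at twice the MIC; ciprofloxacin (DNA) or rifampicin (RNA) as reference inhibitors, DMSO control. 50 μL samples taken at 5, 10, 20, 30, 45, 60 min into ice-cold 10% TCA; precipitated radioactivity by liquid scintillation, expressed relative to untreated control.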

Staphylococcus aureus [6] = assay: Effect on RNA transcription in Staphylococcus aureus ATCC 25923 assessed as [3H]uridine incorporation after 20 mins relative to control; type: functional; summary of the method: as §1
Staphylococcus aureus [7] = assay: Effect on fatty acid biosynthesis in Staphylococcus aureus RN4220 assessed as [3H]acetate uptake relative to control; type: functional, organism-based
Summary of the method: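 Strain RN4220 grown at 37 °C to A600 0.11 (1.3 x 10^7 cfu/mL), split into 5 mL tubes; drug added at 1x or 2x MIC (final DMSO 2%), penicillin G 2xMIC and no-drug controls. After 5 min, 3H-acetate added (4 μCi/mL); 0.8 mL aliquots at 15, 30, 45, 60 min extracted with chloroform/methanol; uptake compared with controls.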

SMILES | Activity (Staphylococcus aureus [1]) | Activity (Staphylococcus aureus [2]) | Activity (Staphylococcus aureus [3]) | Activity (Staphylococcus aureus [4]) | Activity (Escherichia coli) | Activity (Staphylococcus aureus [5]) [%] | Activity (Staphylococcus aureus [6]) [%] | Activity (Staphylococcus aureus [7])
CO[C@H]1C(=O)N(SC)[C@H]1c1ccccc1Cl | Active | Active | Active | inactive | inactive | >90 | 80 | Active
CC1(C)S[C@@H]2[C@H](NC(=O)Cc3ccccc3)C(=O)N2[C@H]1C(=O)O |  |  | inactive | Active |  |  |  | 
O=C(O)c1cn(C2CC2)c2cc(N3CCNCC3)c(F)cc2c1=O [CIPROFLOXACIN] |  |  |  |  |  | 65 |  | 
CO[C@H]1/C=C/O[C@@]2(C)Oc3c(C)c(O)c4c(O)c(c(/C=N/N5CCN(C)CC5)c(O)c4c3C2=O)NC(=O)/C(C)=C\C=C\[C@H](C)[C@H](O)[C@@H](C)[C@@H](O)[C@@H](C)[C@H](OC(C)=O)[C@@H]1C [RIFAMPIN] |  |  |  |  |  |  | <20 | 
